Holding throughout (format): functional
The species named for one experiment is Homo sapiens. Put plainly: Inhibition of platelet aggregation induced by arachidonic acid(AA) in human platelet-rich plasma. As to conditions: read-out: I50. A digest of the protocol:
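Human platelet-rich plasma; aggregation triggered by arachidonic acid. Potency is expressed as the I50 (concentration giving 50% inhibition), reported as mean ± SEM or as mean ± range when n = 2.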

The test system of experiment [1] is Cavia porcellus. The experiment is described as follows: Percent inhibition of increase in pulmonary resistance was measured on arachidonic acid induced bronchoconstriction in the anesthetized guinea pig after 3 min. Summed up:
(§1)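 Anesthetized guinea pigs received the test agent at 1 mg/kg iv. Arachidonic acid (0.5 mg/kg iv) injections were given as challenge. Rises in pulmonary resistance were recorded, and percent inhibition was scored at 3, 10 and 30 min. Values are mean ± SEM, n = 3–5 animals.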

The subject of experiment [2] is Cavia porcellus. The experiment is described as follows: Percent inhibition of increase in pulmonary resistance was measured on arachidonic acid induced bronchoconstriction in the anesthetized guinea pig after 30 min. A digest of the protocol:
as §1

Experiment [3] relates to Cavia porcellus. Put plainly: Percent inhibition of increase in pulmonary resistance was measured on arachidonic acid induced bronchoconstriction in the anesthetized guinea pig after 10 min. A digest of the protocol:
as §1

As a reminder, the Inhibition is the drop in the measured response relative to a control, in per cent. Higher therefore signals a response far below the control.

Take `CCCCC[C@H](O)/C=C/C1C(C/C=C\CCCC(=O)O)C2OC1C1OC21` (some centres not stated): in the experiment listed under Homo sapiens, the IC50 came out at 15.3 µM.
Same read-out and setting: the value for `O=C(O)CCC/C=C\CC1C(/C=C/[C@@H](O)C2CCCCC2)C2OC1C1OC21` (some centres not stated) was 5.2 µM.
In the case of `CC1([C@H](O)/C=C/C2C(C/C=C\CCCC(=O)O)C3OC2C2OC32)CCCCC1` (some centres not stated), the Inhibition is on record as 85% in the experiment on Cavia porcellus [1], 22% with Cavia porcellus [2] and 67% in the experiment with Cavia porcellus [3]. Further, the IC50 in the experiment listed under Homo sapiens was found to be 0.53 µM.
Regarding `O=C(O)CCC/C=C\C[C@@H]1[C@H](CNNC(=O)Nc2ccccc2)[C@H]2CC[C@H]1O2`, the figures for the Inhibition in the experiment on Cavia porcellus [1], in the experiment on Cavia porcellus [2] and in the experiment with Cavia porcellus [3] were 97%, 96% and 98%, respectively. Besides, the IC50 in the experiment filed under Homo sapiens was found to be 0.02 µM.
Regarding `O=C(O)CCC/C=C\CC1C(/C=C/[C@@H](O)CCc2ccccc2)C2OC1C1OC21` (some centres not stated), the IC50 in the experiment filed under Homo sapiens was 1.6 µM.
For the compound `CCCCC(C)(C)[C@H](O)/C=C/C1C(C/C=C\CCCC(=O)O)C2OC1C1OC21` (some centres not stated), in the experiment filed under Homo sapiens, the IC50 was determined as 2.2 µM.
For `O=C(O)CCC/C=C\CC1C(/C=C/[C@H](O)C2CCCCC2)C2OC1C1OC21` (some centres not stated), in the experiment filed under Homo sapiens, the IC50 came to 17 µM.
As to `O=C(O)CCC/C=C\CC1C(/C=C/[C@@H](O)CCc2ccc(O)cc2)C2OC1C1OC21` (some centres not stated), the Inhibition with Cavia porcellus [1] is 90%; in the experiment on Cavia porcellus [2], 46%; in the experiment on Cavia porcellus [3], 83%. The IC50 in the experiment listed under Homo sapiens was determined as 0.27 µM.
Regarding `COc1ccc2c(c1)c(CC(=O)O)c(C)n2C(=O)c1ccc(Cl)cc1` [INDOMETHACIN], the IC50 in the experiment filed under Homo sapiens is 6 µM.
`O=C(O)COc1ccc(CCNS(=O)(=O)c2ccccc2)cc1` [SULOTROBAN]: the figures for the Inhibition in the experiment on Cavia porcellus [1], in the experiment with Cavia porcellus [2] and in the experiment on Cavia porcellus [3] were 89%, 40% and 82%, respectively. In addition, the IC50 in the experiment filed under Homo sapiens was 38.5 µM.

Source of the values: ChEMBL document CHEMBL1124110, “Synthesis and pharmacological evaluation of 5,6-exo-epoxy-7-oxabicyclo[2.2.1]heptane derivatives” (J Med Chem, 1988).
